Published values of several laboratories.
Each line is one published result; the experiments were not run side by side.
Target: Serine/threonine-protein kinase 26 (STK26, Homo sapiens, UniProt Q9P289)

Cn1cc(-c2cc(F)cc(N3CCn4c(cc5c4CCCC5)C3=O)c2CO)cc(Nc2ccc(N3CCN(C4COC4)CC3)cn2)c1=O — inhibition (enzyme activity, inhibitor; 0.1 µM): 14%
COc1ncccc1-c1cnn2ccc(N3CCN(C(=O)OC(C)C)CC3)nc12 — remaining binding (binding, competition with immobilised ligand; 1 µM): 92%
Cn1cncc1[C@@](O)(COc1ccc(C#N)cc1-c1ccc(OC(F)(F)F)cc1)c1ccc(C#N)cc1 — remaining binding (cell-free assay, competition with immobilised ligand; 1 µM): 99%
Nc1ncc(-c2nc(N3CCOCC3)nc(N3CCOCC3)n2)c(C(F)F)n1 — remaining binding (binding, competition with immobilised ligand; 10 µM): 91%
O=c1[nH]c2ccccc2n1C1CCN(Cc2ccc(-c3[nH]c4cc5ncnc5cc4nc3-c3ccccc3)cc2)CC1 — remaining signal (cell-free assay; 0.5 µM): 102%
N#CC1(c2ccccn2)CCN(Cc2cc(C(=O)O)c(=O)n3ccccc23)CC1 — remaining binding (cell-free assay, competition with immobilised ligand; 1 µM): 100%
CCN1CCN(Cc2ccc(NC(=O)c3ccc(C)c(/C=C/c4cnc5[nH]ccc5c4OC)c3)cc2C(F)(F)F)CC1 — inhibition (target engagement in cells, inhibitor, chemoproteomics; A-375; 50 nM): -14.9%
CC(C)(C)c1cc(C=C(C#N)C#N)cc(Br)c1O — remaining activity (enzyme activity, inhibitor; 0.5 µM): 95.2%
Cc1nn(C)cc1-c1nc2c(N3CCN(Cc4ccc(Cl)cc4)CC3)c(Cl)cnc2[nH]1 — remaining binding (binding, competition with immobilised ligand; 1 µM): 100%
